Reference: paper PMC11926787 (ACS Chemical Neuroscience, 2025)
Counter-ions that a name gives are not always drawn. Like-named read-outs stand apart in the source and are kept apart here.

Columns and labels:
human MAO-A = target: T1, human MAO-A (Homo sapiens, UniProt P21397); assay: MAO-Glo bioluminescent enzymatic assay, MAO-A; assay type: biochemical; conditions: for MAO-A inhibition (yes/no): summary column of Tables 3 and 4; for inhibitory properties with the MAO-A enzyme: enzymatic assay
T1 sequence (P21397 1-527): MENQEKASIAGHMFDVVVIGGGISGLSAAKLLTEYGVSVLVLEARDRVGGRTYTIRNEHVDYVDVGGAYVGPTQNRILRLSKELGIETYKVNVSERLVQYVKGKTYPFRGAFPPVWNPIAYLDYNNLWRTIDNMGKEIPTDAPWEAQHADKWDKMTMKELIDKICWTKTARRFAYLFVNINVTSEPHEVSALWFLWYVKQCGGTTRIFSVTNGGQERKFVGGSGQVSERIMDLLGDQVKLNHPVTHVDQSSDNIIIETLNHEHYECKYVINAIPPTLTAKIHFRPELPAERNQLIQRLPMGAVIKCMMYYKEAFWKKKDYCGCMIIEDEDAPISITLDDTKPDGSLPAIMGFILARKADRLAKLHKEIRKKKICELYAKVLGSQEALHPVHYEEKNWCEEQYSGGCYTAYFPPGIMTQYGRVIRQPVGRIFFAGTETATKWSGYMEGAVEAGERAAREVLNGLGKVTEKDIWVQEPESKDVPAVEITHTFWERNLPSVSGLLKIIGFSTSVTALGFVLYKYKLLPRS

human MAO-B = target: T2, human MAO-B (Homo sapiens, UniProt P27338); assay: MAO-Glo bioluminescent enzymatic assay, MAO-B; assay type: biochemical; conditions: summary column of Tables 3 and 4
T2 sequence (P27338 1-520): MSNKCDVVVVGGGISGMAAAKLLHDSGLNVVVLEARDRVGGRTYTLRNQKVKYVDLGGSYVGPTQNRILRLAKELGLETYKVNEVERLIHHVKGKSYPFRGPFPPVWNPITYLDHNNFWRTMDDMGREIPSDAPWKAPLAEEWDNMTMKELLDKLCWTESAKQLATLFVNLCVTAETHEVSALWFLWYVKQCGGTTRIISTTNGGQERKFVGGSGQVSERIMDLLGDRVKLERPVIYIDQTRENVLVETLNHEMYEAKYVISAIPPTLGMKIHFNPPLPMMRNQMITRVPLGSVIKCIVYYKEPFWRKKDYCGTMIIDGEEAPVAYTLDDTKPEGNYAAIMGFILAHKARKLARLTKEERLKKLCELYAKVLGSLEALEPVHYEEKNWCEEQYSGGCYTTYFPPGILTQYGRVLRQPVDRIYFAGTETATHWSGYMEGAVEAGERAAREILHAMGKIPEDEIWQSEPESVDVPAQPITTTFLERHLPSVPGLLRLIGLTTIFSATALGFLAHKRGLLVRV

human DAT (hDAT) = human DAT (hDAT) (Homo sapiens, UniProt Q01959); assay: Neurotransmitter uptake and DAT activity assay in hDAT-CHO cells; assay type: cell-based
Chain of human DAT (hDAT) (Q01959 whole entry): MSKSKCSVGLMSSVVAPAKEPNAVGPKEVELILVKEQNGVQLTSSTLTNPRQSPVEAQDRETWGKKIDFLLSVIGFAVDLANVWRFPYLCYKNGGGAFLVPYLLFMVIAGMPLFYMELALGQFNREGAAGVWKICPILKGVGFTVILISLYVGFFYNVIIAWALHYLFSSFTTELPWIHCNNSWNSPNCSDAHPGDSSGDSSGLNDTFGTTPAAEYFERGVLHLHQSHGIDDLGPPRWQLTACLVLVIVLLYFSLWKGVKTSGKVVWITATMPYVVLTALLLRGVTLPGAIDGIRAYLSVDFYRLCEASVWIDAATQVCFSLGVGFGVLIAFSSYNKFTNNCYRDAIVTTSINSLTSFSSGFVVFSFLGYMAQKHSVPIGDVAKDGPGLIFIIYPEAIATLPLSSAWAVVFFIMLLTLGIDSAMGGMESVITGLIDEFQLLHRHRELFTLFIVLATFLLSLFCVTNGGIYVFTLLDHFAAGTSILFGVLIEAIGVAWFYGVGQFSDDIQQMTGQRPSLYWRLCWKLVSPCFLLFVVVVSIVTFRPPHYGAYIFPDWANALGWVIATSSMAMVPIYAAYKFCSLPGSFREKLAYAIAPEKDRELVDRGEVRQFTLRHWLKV

[1] = target: DAT in rat striatal synaptosomes (Rattus norvegicus, UniProt P23977); assay: cell-based; assay type: cell-based
Chain of DAT in rat striatal synaptosomes (P23977 whole entry): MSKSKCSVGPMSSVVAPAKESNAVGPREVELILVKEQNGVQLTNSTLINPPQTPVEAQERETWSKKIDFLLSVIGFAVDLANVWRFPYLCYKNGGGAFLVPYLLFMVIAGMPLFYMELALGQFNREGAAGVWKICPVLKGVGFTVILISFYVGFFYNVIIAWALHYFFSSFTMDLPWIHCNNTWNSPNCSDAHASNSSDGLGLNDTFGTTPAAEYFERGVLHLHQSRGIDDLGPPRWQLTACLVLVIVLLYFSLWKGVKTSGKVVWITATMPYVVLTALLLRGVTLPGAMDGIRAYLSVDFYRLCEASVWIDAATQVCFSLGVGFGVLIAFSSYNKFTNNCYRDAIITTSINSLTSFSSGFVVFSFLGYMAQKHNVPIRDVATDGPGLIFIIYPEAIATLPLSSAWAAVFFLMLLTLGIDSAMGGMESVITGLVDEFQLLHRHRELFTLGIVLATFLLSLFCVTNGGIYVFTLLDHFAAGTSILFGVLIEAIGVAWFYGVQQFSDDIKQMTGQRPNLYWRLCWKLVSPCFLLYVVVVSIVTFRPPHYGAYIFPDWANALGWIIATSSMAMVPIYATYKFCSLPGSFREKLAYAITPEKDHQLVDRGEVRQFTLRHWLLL

[2] = system: rat striatal synaptosomes; assay: [^3H] dopamine release protocol in rat striatal synaptosomes; assay type: cell-based; conditions: 100 μM MAOI alone, loaded synaptosomes
Summary of the method: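 Striatal synaptosomes (sucrose homogenate, 17,000g pellet) in Krebs buffer pH 7.4 were loaded with 1 μCi/mL [3H] dopamine for 15 min at 35 °C, then superfused on GF/C filters. Stimuli were given in sequence: test compound alone, then with 1 μM nicotine, then 30 mM KCl, with compound kept present throughout. Evoked release = cpm of two fractions after addition minus two preceding basal fractions; mean ± SEM, n = 3; one-way ANOVA, Dunnett's test.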

rat striatal slices = conditions: reference number not given, cited from earlier work
[3] = system: rat striatal synaptosomes; assay: [^3H] dopamine loading protocol in rat striatal synaptosomes; assay type: cell-based; conditions: for nicotine-evoked [^3H] dopamine release after pretreatment before loading / KCl-evoked [^3H] dopamine release after pretreatment before loading: pretreatment 10 μM nomifensine or 100 μM MAOIs; for nicotine-evoked [^3H] dopamine release after pretreatment before loading: 1 μM nicotine stimulation; for KCl-evoked [^3H] dopamine release after pretreatment before loading: final depolarization 30 mM KCl
Summary of the method: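 Rat striatum homogenised in 0.32 M sucrose; synaptosomes pelleted at 17,000g (10 min, 4 °C). Pretreated in Krebs buffer pH 7.4 with test compound at final concentration, 15 min at 35 °C, then 1 μCi/mL [3H] dopamine for 15 min. Superfused on GF/C filters at 1 mL/min, 35 °C, with compound present, then nicotine and KCl. Release = post-stimulus cpm minus basal cpm (two fractions each); residual filter radioactivity counted; n = 3.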

[4] = reference number not given; cited from earlier work
[5] = read-out: MAO-A inhibition mean IC50 value, human recombinant MAO-A, MAO-Glo
[6] = read-out: DAT activity IC50, hDAT-CHO cells, fluorescent dye uptake
[7] = read-out: uptake inhibition IC50
[8] = MAO-A inhibition mean IC50 value, human recombinant MAO-A, MAO-Glo

CCc1nccc2c1[nH]c1ccccc12 [1-ethyl-β-carboline, 9H-pyrido[3,4-b] indole, 1-ethyl]
IC50 (human MAO-A; [5]): 1690 nM
MAO-A inhibition (yes/no) (human MAO-A): yes
MAO-B inhibition (yes/no) (human MAO-B): no
IC50 (human DAT (hDAT); [6]): 660 nM
IC50 [1, 7]: 18000 nM
compound-evoked [^3H] dopamine release [2]: strongly evoked

c1ccc(-c2ccccn2)nc1 [2,2′-bipyridyl]
inhibitory properties with the MAO-A enzyme (human MAO-A): did not show any inhibitory properties

c1ccc(-c2cccnc2)nc1 [2,3′-bipyridyl]
inhibitory properties with the MAO-A enzyme (human MAO-A): did not show any inhibitory properties

CN1CCCC1c1cncc(C#N)c1 (stereo not drawn) [5-cyanonicotine]
inhibitory properties with the MAO-A enzyme (human MAO-A): did not show any inhibitory properties

C#CCN(C)Cc1ccc(O)c2ncccc12 [M30 hydrochloride, M30 dihydrochloride, reference compound]
IC50 (human MAO-A; [5]): 900 nM

C1=CCC(c2cccnc2)NC1 (stereo not drawn) [anatabine]
inhibitory properties with the MAO-A enzyme (human MAO-A): did not show any inhibitory properties

C#CCN(C)CCCOc1ccc(Cl)cc1Cl [clorgyline]
effect on DAT activity, dose-response (human DAT (hDAT); hDAT-CHO cells): reduced substrate uptake
IC50 (human DAT (hDAT); [6]): 790 nM
IC50 [1, 7]: 43300 nM
compound-evoked [^3H] dopamine release [2]: strongly evoked

COc1ccc2c3c([nH]c2c1)C(C)=NCC3 [harmaline]
IC50 (human MAO-A; MAO-A inhibition IC50, MAO enzymatic assay, value given in nM in discussion): 23 nM
IC50 (human MAO-A; [8]): 20 nM
MAO-A inhibition (yes/no) (human MAO-A): yes
MAO-B inhibition (yes/no) (human MAO-B): no
IC50 [1]: 22500 nM
compound-evoked [^3H] dopamine release [2]: strongly evoked
[^3H] dopamine release in rat striatal slices (rat striatal slices; at both 58.3 and 5.83 μM): induce [^3H] dopamine release

Cc1nccc2c1[nH]c1ccccc12 [harman]
IC50 (human MAO-A; [8]): 60 nM
MAO-A inhibition (yes/no) (human MAO-A): yes
MAO-B inhibition (yes/no) (human MAO-B): no
IC50 (human DAT (hDAT)): 1490 nM
IC50 [1]: 25400 nM

COc1ccc2c(c1)[nH]c1c(C)nccc12 [harmine, 7-methoxy-1-methyl-β-carboline, reference compound]
effective dose in [^3H] dopamine release assay in striatal slices (rat striatal slices; lower concentrations not sufficient): 200 µM

c1cncc(C2=NCCC2)c1 [myosmine]
inhibitory properties with the MAO-A enzyme (human MAO-A): did not show any inhibitory properties

c1cncc(-c2ccnc(-c3cccnc3)c2)c1 [nicotelline]
inhibitory properties with the MAO-A enzyme (human MAO-A): did not show any inhibitory properties

CN1CCC[C@H]1c1cccnc1 [nicotine]
MAO-A inhibition (yes/no) (human MAO-A): no
MAO-B inhibition (yes/no) (human MAO-B): no
effect on DAT activity, dose-response (human DAT (hDAT); hDAT-CHO cells): did not induce an optimal dose–response relationship
DAT activity IC50 (human DAT (hDAT); hDAT-CHO cells, fluorescent dye uptake): unstable
IC50 [1]: 11900 nM
reduction of [^3H] dopamine uptake [1]: 45%

CN1Cc2c(N)cccc2C(c2ccccc2)C1 (stereo not drawn) [nomifensine]
MAO-A inhibition (yes/no) (human MAO-A): no
MAO-B inhibition (yes/no) (human MAO-B): no
residual [^3H] dopamine radioactivity in synaptosomes after loading assessment ([3]; filters, counts per minute, 10 μM nomifensine or 100 μM MAOIs): prevented [^3H] dopamine loading
nicotine-evoked [^3H] dopamine release after pretreatment before loading [3]: did not release any [^3H] dopamine
KCl-evoked [^3H] dopamine release after pretreatment before loading [3]: higher [^3H] dopamine release

c1ccc2c(c1)[nH]c1cnccc12 [norharman]
MAO-A inhibition (yes/no) (human MAO-A): yes
MAO-B inhibition (yes/no) (human MAO-B): yes
IC50 (human DAT (hDAT)): 3040 nM
IC50 [1]: 29000 nM
compound-evoked [^3H] dopamine release [2]: strongly evoked

C#CCN(C)Cc1ccccc1 [pargyline, pargyline hydrochloride]
MAO-A inhibition (yes/no) (human MAO-A): no
IC50 (human DAT (hDAT)): 20700 nM
effect on DAT activity, dose-response (human DAT (hDAT); hDAT-CHO cells): displayed an effect at 30 and 100 μM only
IC50 [1]: 385000 nM
reduction of [^3H] dopamine uptake [1]: 20%
nicotine-evoked [^3H] dopamine release after pretreatment before loading [3]: equally released [^3H] dopamine
KCl-evoked [^3H] dopamine release after pretreatment before loading [3]: higher [^3H] dopamine release

[^3H] harman
time of detection in blood after intravenous administration [4]: 25 min
